In the library only some 1.5% were active in any assay of this set; here they are far more common.
TRAIL sens C8: caspase-8 TRAIL sensitization. NB7+C8 cells + TRAIL, ATPlite viability luminescence. inhibition (viability loss, TRAIL sensitization), % at 10 µM. actives 1% (n = 360,000). AID 624354;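 active means compounds causing at least 50% loss of cell viability in the single-dose screen, relative to plate controls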
FLuc inh counter: inhibits firefly luciferase, flagging false hits in luciferase inhibition screens; P08659; ATPLite firefly luciferase biochemical luminescence, 10 min; inhibition, % at 10 µM; actives 1.5% (n = 200,000);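 active means inhibition above about 50% when tested at 10 µM, limit read from the data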
Target sequence (P08659 whole entry, looked up): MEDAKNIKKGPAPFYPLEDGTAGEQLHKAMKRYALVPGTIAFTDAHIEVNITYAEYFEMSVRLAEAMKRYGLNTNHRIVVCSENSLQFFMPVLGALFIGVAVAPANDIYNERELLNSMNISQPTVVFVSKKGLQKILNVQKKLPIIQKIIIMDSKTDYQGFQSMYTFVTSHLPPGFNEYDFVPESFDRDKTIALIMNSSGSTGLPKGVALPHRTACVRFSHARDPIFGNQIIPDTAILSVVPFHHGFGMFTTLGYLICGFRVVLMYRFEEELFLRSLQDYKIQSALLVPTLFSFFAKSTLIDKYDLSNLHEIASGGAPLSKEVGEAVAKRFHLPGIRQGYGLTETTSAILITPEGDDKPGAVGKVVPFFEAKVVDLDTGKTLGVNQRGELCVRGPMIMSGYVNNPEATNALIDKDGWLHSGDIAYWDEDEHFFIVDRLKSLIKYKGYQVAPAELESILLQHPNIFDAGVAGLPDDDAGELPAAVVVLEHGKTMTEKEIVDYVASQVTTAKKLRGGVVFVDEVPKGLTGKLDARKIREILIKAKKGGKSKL
PPC-1+TRAIL kill: PPC-1 cancer cell killing with TRAIL present. PPC-1 cells + TRAIL, ATPLite viability luminescence. cell killing (% activity), % at 4 µM or 5 µM. actives 0.41% (n = 220,000);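 active means cell killing above 50% in the first pass at 4 µM, then a duplicate retest at 5 µM averaging 50% or more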;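 further: plate controls were cells with TRAIL plus DMSO for no effect and medium-only wells lacking cells for full effect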
FLuc act counter: affects firefly luciferase, flagging false hits in luciferase stimulation screens; P08659; ATPlite luciferase biochemical, luminescence, 10 min; 0 = ATP-free wells, 1 = DMSO control; activation factor at 10 µM; 200,000 tested, under 10 active; AID 1027;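 active means luciferase activation factor, scaled between plate controls, of at least 2 with compound at 10 µM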
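Material: Luciferase/luciferin reagent mix | Doses: Test compounds dosed from 2 mM stocks in 100% DMSO | Timing: 10 min incubation after luciferase reagent addition, room temperature | Measured by: Luminescence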
An asterisk follows results filed as active; . = no result given; ! = a repeat was not active.

SMILES	TRAIL sens C8	FLuc inh counter	PPC-1+TRAIL kill	FLuc act counter
Cc1ccc2nc(-c3ccc(NC(=O)COC(=O)c4ccco4)cc3)sc2c1	71*	-1	55*	1
CCn1cc(/C=C(\NC(=O)c2ccccc2F)C(=O)N2CCCC2)c2ccccc21	11	.	.	.
Cc1ccc(C(=O)Nc2cccc(C(F)(F)F)c2)cc1NC(=O)c1nccnc1N	54*!	.	-8	.
Cc1cc(Nc2ccc(Br)cc2)n2nc(C)nc2n1	-9	-1	-2	1
CC(C)(C)c1ccc(/C=C/C(=O)NC2=NCCS2)cc1	52*	46	34	0.5
Oc1c(Cl)cc(Cl)cc1C=Nc1cc(C(F)(F)F)ccc1N1CCc2ccccc2C1	53*	.	37	.
COCCn1c(NCc2ccc(C)cc2)nc2c1c(=O)[nH]c(=O)n2C	-7	-6	10	1.1
CN(C)c1ccc(-c2nnc(-c3cccs3)o2)cc1	46	72*	43	0.3
CCOc1ccc(-c2c(C#N)c(N)nc3c2c(=O)n(C)c(=O)n3C)cc1OC	86*	-18	28	1.2
CCCC(=O)N(Cc1cc(=O)[nH]c2ccccc12)c1ccc(OC)cc1	1	.	.	.
O=C(Nc1ccccc1Cl)c1ccc(Cl)cc1Cl	0	7	26	0.9
O=C(c1ccco1)N1CCc2ccccc21	-1	14	-8	0.9
Cn1c(=NC(=O)CCl)sc2ccccc21	94*	-3	12	1
Cc1ccccc1NC1=C(C(=O)c2ccccc2)N(C)S(=O)(=O)c2ccccc21	8	-5	21	1.1
CC1C(=O)Nc2ccccc2N1C(=O)c1ccc(O)cc1 (centres undefined)	-2	.	.	.
O=C(/C=C/Nc1ccc(F)cc1)c1ccco1	60*	92*	48	0.1
O=C(c1cnc(Cl)c(Cl)c1)N1CCN(S(=O)(=O)c2ccc3ccccc3c2)CC1	48*	.	.	.
Cc1cc2nc(-c3ccc(SCc4ccc(C(=O)O)cc4)nc3)[nH]c2cc1C	7	18	20	0.8
Cc1ccc(/C=C/C(=O)NC2=NCCS2)cc1	76*	86*	50	0.1
COc1ccc(C(=O)Nc2ccc3[nH]ncc3c2)cc1	75*	.	.	.
O=C(NCC1CCCO1)c1cc2c([nH]c3ccccc32)c(-c2cccc(Br)c2)n1 (centres undefined)	19	.	.	.
CC1CCN(c2ccc(-c3ccc(NC(=O)C(F)(F)F)cc3)nn2)CC1	89*	.	.	.
Cc1cc(C)n(-c2ccc(C(=O)Nc3ccc(C)c(S(=O)(=O)N4CCOCC4)c3)cc2)n1	53*	.	22	.
CN(C)S(=O)(=O)c1ccc(-c2csc(N/N=C/c3ccc(O)cc3)n2)cc1	85*	.	-4	.
CCOC(=O)Cc1ccc2sc(-c3ccccc3)nc2c1	39	74*	-5	0.3
SMILES	TRAIL sens C8	FLuc inh counter	PPC-1+TRAIL kill	FLuc act counter
O=S(=O)(c1cnc(Cl)c(Cl)c1)N1CCCc2ccccc21	0	-4	43	1
Cc1ccc(S(=O)(=O)N2CCCOC2CNC(=O)C(=O)NCc2ccccc2C)cc1 (centres undefined)	12	.	.	.
O=C(Nc1ccc2c(c1)OCCO2)c1cccc(Cl)c1	38	.	.	.
Oc1c(Br)cc(Br)cc1/C=N/c1nccs1	-1	.	.	.
COc1cc2c(cc1OC)/C(=C/C#N)NC(C)(C)C2	-8	-4	8	1
CC[n+]1c(/C=C/c2ccc(OC)c(OC)c2)ccc2ccccc21	-12	.	.	.
Nc1nc(Cl)cc(N2CCOCC2)n1	8	-3	9	1
O=c1c2ccccc2nnn1CSc1nnc2sc3ccccc3n12	.	58*	40	0.4
CC1=C(C(=O)N2CCCCCC2)CC(CC(=O)NCC2CCCCC2)C(=O)N1Cc1ccccc1 (centres undefined)	30	.	.	.
Cc1ccc(C(=O)Nc2nnc(C)s2)cc1	48	58*	18	0.4
Cc1ccc(C(=O)COC(=O)CCCC(=O)Nc2cc(C(F)(F)F)ccc2Cl)cc1C	5	54*	13	0.5
O=C(NC1CCCCC1)C(c1cccnc1)N(C(=O)CCl)c1cccc(Cl)c1 (centres undefined)	98*	-7	12	1.1
COc1ccc(NC(=O)C2(N(CC(C)C)C(=O)Cn3nnnc3N)CCCCC2)cc1	-16	-6	56*	1.1
C[C@@H]1Cn2cnc(C(=O)Nc3ccccc3)c2C(=O)N1	8	.	.	.
O=C(NC(=O)c1ccccc1)Nc1ccccn1	89*	.	.	.
O=C(Nc1ccccc1-c1ccccc1)c1ccc(Cl)c([N+](=O)[O-])c1	-5	-8	94*	1.1
CCCOc1ccc(-c2nnc(-c3cccs3)o2)cc1	32	40	2	0.6
Cc1cc(=O)[nH]c(N/N=C/c2sccc2C)n1	-4	10	9	0.9
COc1ccccc1NC(=O)COC(=O)/C=C/c1ccc2c(c1)OCO2	2	8	.	0.9
CC(=O)c1ccc(Nc2nc(CN)cs2)cc1	5	.	.	.
O=C(Nc1ccccc1N1CCOCC1)c1cc2c(s1)CCCCC2	27	65*	7	0.3
CC(C)N1CC=C2C(C#N)=C(N)C(C#N)(C#N)[C@H](c3ccoc3)[C@H]2C1	.	-8	1	1.1
CC(=O)n1cc(N(C(=O)CCl)c2ccc([N+](=O)[O-])cc2)c2ccccc21	72*	.	8	.
Cc1cc(C)c(NC(=O)CSc2cccc[n+]2[O-])c(C)c1	6	.	.	.
Cc1ccc(C(=O)O/N=C(\N)c2ccc(Br)cc2)cc1	81*	30	24	0.7
SMILES	TRAIL sens C8	FLuc inh counter	PPC-1+TRAIL kill	FLuc act counter
Cc1c(C(=O)NC(=S)Nc2ccc(NC(=O)c3cccs3)cc2)oc2ccccc12	21	.	.	.
O=C1O[C@H]([C@@H](O)CO)C(O)=C1O	-1	.	.	.
O=C(Nc1ccc2nc(-c3cccs3)[nH]c2c1)c1cccs1	42	61*	41	0.4
O=C(Nc1nnc(/N=C/c2ccco2)s1)c1ccc(F)cc1	50*	39	-1	0.6
COc1ccc(C(=O)Nc2cccc(/C=C/c3nc4ccccc4c(=O)[nH]3)c2)cc1	76*	.	9	.
CCC(=O)Nc1ccc(NC(=O)c2ccco2)cc1	57*	38	29	0.6
Cc1ccc(C)c2[nH]c(=O)c(CCNC(=O)Cc3cccs3)cc12	-3	-2	14	1
Cc1ccc(C(C)NC(=O)c2cc3ccccc3oc2=O)cc1C (centres undefined)	13	.	.	.
O=C1NC(c2ccccc2)=N/C1=C/c1ccco1	24	73*	30	0.3
CCCN(CCC)CCNC(=O)c1cn(C)c(=O)c2c1c1ccccc1n2C	2	.	.	.
O=C(O)/C=C/C(=O)NNC(=O)c1cc(-c2ccccc2)n[nH]1	51*	44	22	0.6
CC(C)c1ccc(-c2nnc(N)s2)cc1	58*	80*	58*	0.2
COc1ccccc1-c1cc(C(=O)NC2CCN(C)CC2)c2ccc(Cl)c(C)c2n1	70*	.	.	.
COc1ccc(CNC(=O)c2ccccc2SCC(=O)NCc2ccco2)cc1	2	.	.	.
C#CCOCCOCCOCCNc1nc(N2CCN(C(=O)CCCCCCCCCCNC(=O)[C@H]([C@@H](C)CC)n3cc(CCCCCN)nn3)CC2)nc(N2CCN(C(=O)CCCCCCCCCCNC(=O)[C@H]([C@@H](C)CC)n3cc(CCCCN=C(N)N)nn3)CC2)n1	51*	.	.	.
CC1CCC(NC(=O)CN2CCN(S(=O)(=O)c3cccs3)CC2)CC1 (centres undefined)	-13	.	.	.
O=C(CCc1ccccc1)Nc1ccc(NC(=O)c2ccco2)cc1	2	-5	-4	1

Source: PubChem
